Two compounds from ChEMBL document CHEMBL4706730, “A Set of Highly Sensitive Sirtuin Fluorescence Probes for Screening Small-Molecular Sirtuin Defatty-Acylase Inhibitors” (ACS Med Chem Lett, 2021) can be followed below.

pIC50: −log10 of the molar value. Activity calls are given as the source filed them. The calls are words filed in the database; no cut-off is given here. Square brackets hold non-standard residues; d marks the D form. Peptide text beside a SMILES is read from it. Lys(thiomyristoyl) = CCCCCCCCCCCCCC(=S)NCCCC[C@H](N)C(=O)O

Test [1] has as its target T1, NAD-dependent protein deacetylase sirtuin-2 (Homo sapiens, UniProt Q8IXJ6).
T1 sequence (Q8IXJ6 whole entry): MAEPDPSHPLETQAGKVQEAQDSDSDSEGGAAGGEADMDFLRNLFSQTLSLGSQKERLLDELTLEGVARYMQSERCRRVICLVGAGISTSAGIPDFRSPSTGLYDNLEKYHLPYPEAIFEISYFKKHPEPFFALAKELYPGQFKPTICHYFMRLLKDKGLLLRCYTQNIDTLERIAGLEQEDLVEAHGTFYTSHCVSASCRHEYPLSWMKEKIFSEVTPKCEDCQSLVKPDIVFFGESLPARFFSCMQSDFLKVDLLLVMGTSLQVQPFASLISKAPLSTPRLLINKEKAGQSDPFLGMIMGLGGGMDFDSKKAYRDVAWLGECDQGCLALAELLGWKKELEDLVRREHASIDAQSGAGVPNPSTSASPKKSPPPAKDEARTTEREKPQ
Description: Inhibition of 5-(3-((1r,4r)-4-((5S,8S,11S,14S,17S,20S,29S)-11-((1H-imidazol-4-yl)methyl)-1,33-diamino-5-carbamoyl-17-(4-(4-(4-((4-(dimethylamino)phenyl)diazenyl)phenyl)butanamido)butyl)-8,14-bis(3-guanidinopropyl)-20-methyl-7,10,13,16,19,22,25,28-octaoxo-6,9,12,15,18,21,24,27-octaazatritriacontan-29-ylcarbamoyl)cyclohexyl)thioureido)-2-(6-hydroxy-3-oxo-3H-xanthen-9-yl)benzoic acid binding to SIRT2 (unknown origin) measured after 2 hrs in presence of NAD+ by fluorometric method. A digest of the protocol: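 The second screen used the same SIRT2 one-step FRET probe conditions, validated at 2.92 nM SIRT2. Compounds were tested over a range of concentrations to check dose-dependency, and the IC50 was derived from the dose–response curve.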

Test [2] addresses T2, NAD-dependent protein deacetylase sirtuin-3, mitochondrial (Homo sapiens) (UniProt Q9NTG7).
T2 sequence (whole entry): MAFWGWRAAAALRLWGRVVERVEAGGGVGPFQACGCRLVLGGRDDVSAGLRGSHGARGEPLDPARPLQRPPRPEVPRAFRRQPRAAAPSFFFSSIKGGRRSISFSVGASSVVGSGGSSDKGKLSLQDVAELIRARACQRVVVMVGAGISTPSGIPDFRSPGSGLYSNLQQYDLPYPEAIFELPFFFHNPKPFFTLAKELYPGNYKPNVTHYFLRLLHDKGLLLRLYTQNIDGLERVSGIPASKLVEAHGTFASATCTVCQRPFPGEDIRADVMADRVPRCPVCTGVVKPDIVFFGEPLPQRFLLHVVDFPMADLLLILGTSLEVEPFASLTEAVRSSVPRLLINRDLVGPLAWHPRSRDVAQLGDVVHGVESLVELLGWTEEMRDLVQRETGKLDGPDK
Nature of the test: Inhibition of 5-(3-((1r,4r)-4-((5S,8S,11S,14S,17S,20S,29S)-11-((1H-imidazol-4-yl)methyl)-1,33-diamino-5-carbamoyl-17-(4-(4-(4-((4-(dimethylamino)phenyl)diazenyl)phenyl)butanamido)butyl)-8,14-bis(3-guanidinopropyl)-20-methyl-7,10,13,16,19,22,25,28-octaoxo-6,9,12,15,18,21,24,27-octaazatritriacontan-29-ylcarbamoyl)cyclohexyl)thioureido)-2-(6-hydroxy-3-oxo-3H-xanthen-9-yl)benzoic acid binding to SIRT3 (unknown origin) at 50 uM measured after 2 hrs in presence of NAD+ by fluorometric method.

Test [3] has as its target T3, NAD-dependent protein deacetylase sirtuin-1 (Homo sapiens) (UniProt Q96EB6).
T3 sequence (whole entry): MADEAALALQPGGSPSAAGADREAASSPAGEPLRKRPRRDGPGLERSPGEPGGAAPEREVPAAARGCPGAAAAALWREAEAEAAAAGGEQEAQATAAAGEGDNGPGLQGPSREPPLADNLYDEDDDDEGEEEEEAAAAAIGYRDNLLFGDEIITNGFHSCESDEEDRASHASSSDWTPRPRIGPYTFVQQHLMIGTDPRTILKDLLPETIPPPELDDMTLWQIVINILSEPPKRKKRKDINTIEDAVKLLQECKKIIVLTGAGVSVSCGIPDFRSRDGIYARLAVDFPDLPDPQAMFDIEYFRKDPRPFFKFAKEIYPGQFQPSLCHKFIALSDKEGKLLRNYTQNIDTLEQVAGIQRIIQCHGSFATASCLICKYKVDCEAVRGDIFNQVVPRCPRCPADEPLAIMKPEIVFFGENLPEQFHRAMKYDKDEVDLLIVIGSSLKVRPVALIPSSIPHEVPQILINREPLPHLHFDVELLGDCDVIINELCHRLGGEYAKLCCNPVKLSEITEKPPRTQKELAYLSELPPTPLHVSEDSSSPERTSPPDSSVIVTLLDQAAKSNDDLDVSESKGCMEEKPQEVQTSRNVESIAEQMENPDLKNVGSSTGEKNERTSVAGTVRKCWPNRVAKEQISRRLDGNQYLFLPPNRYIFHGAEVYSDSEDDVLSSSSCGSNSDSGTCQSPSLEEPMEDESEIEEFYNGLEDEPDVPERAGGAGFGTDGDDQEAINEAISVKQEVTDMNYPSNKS
Nature of the test: Inhibition of 5-(3-((1r,4r)-4-((5S,8S,11S,14S,17S,20S,29S)-11-((1H-imidazol-4-yl)methyl)-1,33-diamino-5-carbamoyl-17-(4-(4-(4-((4-(dimethylamino)phenyl)diazenyl)phenyl)butanamido)butyl)-8,14-bis(3-guanidinopropyl)-20-methyl-7,10,13,16,19,22,25,28-octaoxo-6,9,12,15,18,21,24,27-octaazatritriacontan-29-ylcarbamoyl)cyclohexyl)thioureido)-2-(6-hydroxy-3-oxo-3H-xanthen-9-yl)benzoic acid binding to SIRT1 (unknown origin) at 50 uM measured after 2 hrs in presence of NAD+ by fluorometric method.

For test [4], the target named is T1, NAD-dependent protein deacetylase sirtuin-2. Description: (§1) Inhibition of p53(Myr)-AMC binding to SIRT2 (unknown origin) incubated for 3 hrs in presence of NAD+ followed by trypsin addition and measured at 5 mins interval for 20 mins by fluorometric method.
The target of test [5] is T4, NAD-dependent protein deacetylase sirtuin-2 (Homo sapiens) (UniProt Q8IXJ6).
T4 sequence (whole entry): T1 sequence (Q8IXJ6 whole entry)
Described as §1. The following applies: time 200.0 min.

Test [6] deals with T1, NAD-dependent protein deacetylase sirtuin-2. Description: Inhibition of SIRT2 deacetylation activity (unknown origin) using FLUOR DE LYS SIRT2 peptide as substrate incubated for 2 hrs in presence of NAD+ measured at 5 mins interval for 20 mins by fluorescence assay.
The target of test [7] is T4, NAD-dependent protein deacetylase sirtuin-2 (Homo sapiens). Nature of the test: Inhibition of 5-(3-((1r,4r)-4-((5S,8S,11S,14S,17S,20S,29S)-11-((1H-imidazol-4-yl)methyl)-1,33-diamino-5-carbamoyl-17-(4-(4-(4-((4-(dimethylamino)phenyl)diazenyl)phenyl)butanamido)butyl)-8,14-bis(3-guanidinopropyl)-20-methyl-7,10,13,16,19,22,25,28-octaoxo-6,9,12,15,18,21,24,27-octaazatritriacontan-29-ylcarbamoyl)cyclohexyl)thioureido)-2-(6-hydroxy-3-oxo-3H-xanthen-9-yl)benzoic acid binding to SIRT2 (unknown origin) at 10 uM measured after 2 hrs in presence of NAD+ by fluorometric method relative to control. The method in brief: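 In the primary library screen, 384-well plates held SIRT2 with the Dabcyl-BH/H4K16 one-step FRET probe. Each compound was tested at 10 μM with 0.5% DMSO, and inhibition was taken from the fluorescence signal.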

Test [8] addresses NAD-dependent protein deacylase sirtuin-6 (Homo sapiens) (UniProt Q8N6T7). Nature of the test: Inhibition of 5-[[(1r,4r)-4-[[(1S)-4-amino-1-[[(1S,2R)-1-[[(1S)-2-[[(1S)-1-[[(1S)-1-[[(1S)-2-[[(1S,2R)-1-[[2-(carboxymethylamino)-2-oxoethyl]carbamoyl]-2-hydroxypropyl]amino]-1-(hydroxymethyl)-2-oxoethyl]carbamoyl]-5-[3-[N-methyl-4-[(4-nitrophenyl)azo]anilino]propanoylamino]pentyl]carbamoyl]-4-guanidinobutyl]amino]-1-methyl-2-oxoethyl]carbamoyl]-2-hydroxypropyl]carbamoyl]-4-oxobutyl]carbamoyl]cyclohexyl]carbamothioylamino]-2-(3-hydroxy-6-oxoxanthen-9-yl)benzoic acid binding to SIRT6 (unknown origin) at 50 uM measured after 2 hrs in presence of NAD+ by fluorometric method.
Target sequence in this assay (Q8N6T7 whole entry): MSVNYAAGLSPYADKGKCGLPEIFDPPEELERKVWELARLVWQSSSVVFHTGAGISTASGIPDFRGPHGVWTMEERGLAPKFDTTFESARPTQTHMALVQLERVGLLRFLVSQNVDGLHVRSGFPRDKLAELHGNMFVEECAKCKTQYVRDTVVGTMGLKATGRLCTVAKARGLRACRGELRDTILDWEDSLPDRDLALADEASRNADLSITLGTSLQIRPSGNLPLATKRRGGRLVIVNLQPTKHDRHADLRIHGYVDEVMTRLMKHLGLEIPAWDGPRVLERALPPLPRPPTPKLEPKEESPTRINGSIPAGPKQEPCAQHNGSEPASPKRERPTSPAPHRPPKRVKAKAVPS

Test [9] has the same target. Nature of the test: Inhibition of 5-[[(1r,4r)-4-[[(1S)-4-amino-1-[[(1S,2R)-1-[[(1S)-2-[[(1S)-1-[[(1S)-1-[[(1S)-2-[[(1S,2R)-1-[[2-(carboxymethylamino)-2-oxoethyl]carbamoyl]-2-hydroxypropyl]amino]-1-(hydroxymethyl)-2-oxoethyl]carbamoyl]-5-[3-[N-methyl-4-[(4-nitrophenyl)azo]anilino]propanoylamino]pentyl]carbamoyl]-4-guanidinobutyl]amino]-1-methyl-2-oxoethyl]carbamoyl]-2-hydroxypropyl]carbamoyl]-4-oxobutyl]carbamoyl]cycl ….
Target sequence in this assay (Q8N6T7 whole entry, looked up): as the sequence (Q8N6T7 whole entry) above

With `CCOC(=O)C[C@@H]1C[C@@H](C(C)C)[C@H](CNC(=O)c2cncnc2)C=C1C`, the pIC50 is 4.32 in test [1], 4.35 in test [4] and 5.29 in test [6]. For the same compound, the inhibition result in [2], in [3] and in [8] was “inactive” in each case. In addition, the inhibition result in [5] was “Dose-dependent effect”; in [7] it was more than 35%.

In test [9], `CCCCCCCCCCCCCC(=S)NCCCC[C@H](NC(=O)[C@@H](NC(=O)[C@H](CCCNC(=N)N)NC(C)=O)[C@@H](C)CC)C(=O)N[C@@H](CCCNC(=N)N)C(=O)N[C@@H](Cc1ccc(O)cc1)C(N)=O` (Ac-RI[Lys(thiomyristoyl)]RY-NH2) had a pIC50 of 7.00.

Usually pIC50 stands for −log10 of the IC50, conventionally taken in molar units. The inhibition is how much of the control response was suppressed.
